Experimental data: ChEMBL document CHEMBL4334441, “Exploitation of Antibiotic Resistance as a Novel Drug Target: Development of a β-Lactamase-Activated Antibacterial Prodrug” (J Med Chem, 2019); call rule not given here
Values after ≈ are worked out from the molar mass of the structure shown.

Columns and labels:
Escherichia coli [1] = experiment: Growth inhibition of Escherichia coli CFT073 expressing pSU18 incubated for 18 hrs in presence of human serum; assay type: organism-based
In short: (§1)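 MIC assay in E. coli CFT073 carrying pSU18 (empty pEMP or encoding CTX-M-1), run in the presence of human serum. The read-out is the minimal concentration inhibiting bacterial growth.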

[2] = Prodrug activation in ciprofloxacin-resistant Escherichia coli isolate EC12 expressing bacterial beta lactamase CTX-M-15 assessed as bacterial CTX-M-15-mediated ciprofloxacin release by measuring growth inhibition incubated for 18 hrs by broth microdilution method
[3] = Ratio of prodrug activation in Escherichia coli CFT073 expressing beta lactamase CTX-M-1 assessed as bacterial CTX-M-1-mediated ciprofloxacin release by measuring bactericidal activity to bactericidal activity against Escherichia coli CFT073 expressing pSU18
[4] = Prodrug activation in Escherichia coli CFT073 expressing NDM1 assessed as bacterial NDM1-mediated ciprofloxacin release by measuring growth inhibition incubated for 18 hr by broth microdilution method; conditions: bacteria
In short: (§2)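 MIC determination in E. coli CFT073, either wild type or carrying pSU18 (empty pEMP, or encoding CTX-M, NDM-1 or KPC). Dose–response growth curves were run, and each point is the mean ± SEM of n = 3. The MIC is the minimal concentration that inhibits bacterial growth.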

[5] = Prodrug activation in Escherichia coli CFT073 expressing beta lactamase CTX-M-1 assessed as bacterial CTX-M-1-mediated ciprofloxacin release by measuring growth inhibition incubated for 18 hrs by broth microdilution method; conditions: bacteria; in short: as §2
[6] = Prodrug activation in ciprofloxacin sensitive Escherichia coli isolate EC17 expressing bacterial beta lactamase CTX-M-15 assessed as bacterial CTX-M-15-mediated ciprofloxacin release by measuring growth inhibition incubated for 18 hrs by broth microdilution method
[7] = Prodrug activation in ciprofloxacin-resistant Escherichia coli isolate EC19 expressing bacterial beta lactamase CTX-M-15 assessed as bacterial CTX-M-15-mediated ciprofloxacin release by measuring growth inhibition incubated for 18 hrs by broth microdilution method
Escherichia coli [8] = experiment: Bactericidal activity against Escherichia coli CFT073 expressing pSU18 assessed as reduction in colony forming units at 78 nM measured after 6 hrs; assay type: ADME, organism-based; conditions: in vivo, 0.078 µM
In short: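 Time-kill assay on uropathogenic E. coli CFT073 carrying pSU18, either empty (pEMP, β-lactamase coding sequence absent) or encoding CTX-M-1. Cells were left untreated or exposed to drug, and viability was followed over time by CFU counts, with a 6 h incubation read-out.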

Bacteria = experiment: Prodrug activation assessed as bacterial N-terminal His6-tagged CTX-M-15-mediated ciprofloxacin release by measuring inhibition of DNA gyrase activity 1 uM by SYBR Safe DNA gel staining-based agarose gel electrophoresis relative to control
In short: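 Cell-free assay using recombinant DNA gyrase with relaxed pBR322 plasmid DNA as substrate. Compounds were incubated with the gyrase and DNA in the absence or presence of purified recombinant β-lactamase CTX-M-15.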

[9] = Prodrug activation in ciprofloxacin-resistant Escherichia coli isolate EC13 expressing bacterial beta lactamase CTX-M-15 assessed as bacterial CTX-M-15-mediated ciprofloxacin release by measuring growth inhibition incubated for 18 hrs by broth microdilution method
Enterococcus faecalis [10] = experiment: Effect on growth of Enterococcus faecalis ATCC 29212 incubated for 18 hrs by broth microdilution method; assay type: organism-based; conditions: in vivo
Escherichia coli [11] = experiment: Growth inhibition of ciprofloxacin-susceptible Escherichia coli CFT073 harboring pSU18 incubated for 18 hrs by broth microdilution method; assay type: organism-based; conditions: in vivo; in short: as §2
[12] = Prodrug activation in ciprofloxacin sensitive Escherichia coli isolate EC11 expressing bacterial beta lactamase CTX-M-15 assessed as bacterial CTX-M-15-mediated ciprofloxacin release by measuring growth inhibition incubated for 18 hrs by broth microdilution method
Escherichia coli [13] = experiment: Growth inhibition of Escherichia coli CFT073 incubated for 18 hrs by broth microdilution method; assay type: organism-based; conditions: in vivo; in short: as §2
[14] = Prodrug activation in Escherichia coli CFT073 expressing KPC3 assessed as bacterial KPC3-mediated ciprofloxacin release by measuring growth inhibition incubated for 18 hr by broth microdilution method; conditions: bacteria; in short: as §2
[15] = Prodrug activation in Escherichia coli CFT073 expressing beta lactamase CTX-M-1 assessed as bacterial CTX-M-1-mediated ciprofloxacin release by measuring growth inhibition incubated for 18 hrs in presence of human serum by broth microdilution method; conditions: bacteria; in short: as §1
[16] = Prodrug activation in ciprofloxacin sensitive Escherichia coli isolate EC16 expressing bacterial beta lactamase CTX-M-15 assessed as bacterial CTX-M-15-mediated ciprofloxacin release by measuring growth inhibition incubated for 18 hrs by broth microdilution method
Enterococcus faecalis [17] = experiment: Effect on growth of Enterococcus faecalis GW01 incubated for 18 hrs by broth microdilution method; assay type: organism-based; conditions: in vivo

SMILES: CC(=O)N[C@@H]1C(=O)N2C(C(=O)O)=C(COC(=O)c3cn(C4CC4)c4cc(N5CCNCC5)c(F)cc4c3=O)CS[C@H]12
- Activity (Escherichia coli [1]): Non-Toxic
- growth inhibition (GI) [2]: Not Active
- Ratio [3]: > 100
- MIC [4]: 0.04 µg/mL (≈ 0.0683 µM)
- MIC [5]: 0.04 µg/mL (≈ 0.0683 µM)
- growth inhibition (GI) [6]: Active
- growth inhibition (GI) [7]: Not Active
- Activity (Escherichia coli [8]): Non-Toxic
- inhibition (Bacteria): > 50%
- growth inhibition (GI) [9]: Not Active
- Activity (Enterococcus faecalis [10]): Non-Toxic
- MIC (Escherichia coli [11]): 0.18 µg/mL (≈ 0.307 µM)
- growth inhibition (GI) [12]: Active
- MIC (Escherichia coli [13]): 0.18 µg/mL (≈ 0.307 µM)
- MIC [14]: 0.04 µg/mL (≈ 0.0683 µM)
- growth inhibition (GI) [15]: Active
- growth inhibition (GI) [16]: Active
- Activity (Enterococcus faecalis [17]): Non-Toxic
